Effect, inhibition and Ka data for 37 molecules are collected here from ChEMBL document CHEMBL1121365, “N,N'-Dialkylbis(dichlorophenyl)ethylenediamines and -imidazolidines: relationship between structure and estradiol receptor affinity” (J Med Chem, 1980).

T1 sequence (O08537 whole entry, looked up): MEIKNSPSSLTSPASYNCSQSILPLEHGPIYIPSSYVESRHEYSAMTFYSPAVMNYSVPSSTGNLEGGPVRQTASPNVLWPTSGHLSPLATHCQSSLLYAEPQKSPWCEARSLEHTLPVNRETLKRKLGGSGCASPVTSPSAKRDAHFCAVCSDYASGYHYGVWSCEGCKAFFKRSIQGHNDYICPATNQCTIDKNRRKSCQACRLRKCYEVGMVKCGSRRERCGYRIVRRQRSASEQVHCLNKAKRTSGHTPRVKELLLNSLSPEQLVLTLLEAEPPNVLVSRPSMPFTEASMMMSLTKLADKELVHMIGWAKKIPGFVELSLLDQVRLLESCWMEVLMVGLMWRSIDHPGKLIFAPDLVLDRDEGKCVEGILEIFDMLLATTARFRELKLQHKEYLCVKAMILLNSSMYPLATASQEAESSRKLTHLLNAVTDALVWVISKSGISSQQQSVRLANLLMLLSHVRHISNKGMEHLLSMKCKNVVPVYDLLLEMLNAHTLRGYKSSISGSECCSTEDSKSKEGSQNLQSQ
T1 sequence (P19785 whole entry, looked up): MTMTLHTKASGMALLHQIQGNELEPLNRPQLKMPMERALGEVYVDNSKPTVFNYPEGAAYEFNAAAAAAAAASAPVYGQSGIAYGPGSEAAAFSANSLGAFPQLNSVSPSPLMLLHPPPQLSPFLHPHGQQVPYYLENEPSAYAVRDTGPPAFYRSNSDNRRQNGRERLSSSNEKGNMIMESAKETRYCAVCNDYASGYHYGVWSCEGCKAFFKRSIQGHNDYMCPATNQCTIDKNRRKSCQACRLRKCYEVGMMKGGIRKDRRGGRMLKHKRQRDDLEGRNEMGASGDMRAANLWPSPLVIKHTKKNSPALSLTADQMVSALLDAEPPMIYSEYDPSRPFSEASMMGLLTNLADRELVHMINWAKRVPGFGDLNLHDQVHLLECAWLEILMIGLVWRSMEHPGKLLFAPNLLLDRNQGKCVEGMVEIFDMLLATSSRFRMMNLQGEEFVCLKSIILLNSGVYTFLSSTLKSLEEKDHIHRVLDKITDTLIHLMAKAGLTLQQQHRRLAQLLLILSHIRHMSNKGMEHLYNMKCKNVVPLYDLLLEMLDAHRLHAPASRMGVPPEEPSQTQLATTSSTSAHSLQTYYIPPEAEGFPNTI

The target of one experiment is T1, Estrogen receptor (Mus musculus) (UniProt O08537+P19785). The experiment can be described thus: Uterotrophic effect in immature mice as uterine dry weight(mg) relative to body weight(g) at 20 ug/day dose. The format is functional, tissue-based. The note with it: Uterus. A digest of the protocol:
(§1)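 Dorfman uterine weight test for estrogenic and antiestrogenic activity. Compounds were dissolved in arachis oil and given subcutaneously. Uterine weight was the read-out.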
Take `CCCN1CN(CCC)C(c2c(Cl)cccc2Cl)C1c1c(Cl)cccc1Cl` (trans isomer): the Effect was 19.6.

The molecule `CCCNC(c1c(Cl)cccc1Cl)C(NCCC)c1c(Cl)cccc1Cl` (stereo in doubt; 2g (d,l)) registered an Effect of 15.5.

For `CCCNC(c1c(Cl)cccc1Cl)C(NCCC)c1c(Cl)cccc1Cl` (stereo in doubt), the Effect is 14.8.

A further experiment has as its target T1, Estrogen receptor (Mus musculus). The experiment can be described thus: (§2) Uterotrophic effect in immature mice as uterine dry weight(mg) relative to body weight(g) at 1000 ug/day dose. Format: functional, tissue-based. The note with it: Uterus, in the assay text read “100 ug/day” for “1000 ug/day”. The essentials:
as §1
For the molecule `CCCN1CN(CCC)C(c2c(Cl)cccc2Cl)C1c1c(Cl)cccc1Cl` (trans isomer), the Effect turned out to be 21.4.

The molecule `CCCNC(c1c(Cl)cccc1Cl)C(NCCC)c1c(Cl)cccc1Cl` (stereo in doubt; 2g (d,l)) came in with an Effect of 19.6.

For `CCN1CN(CC)C(c2c(Cl)cccc2Cl)C1c1c(Cl)cccc1Cl` (cis isomer), the Effect turned out to be 17.1.

Molecule `CCCN1CN(CCC)C(c2c(Cl)cccc2Cl)C1c1c(Cl)cccc1Cl` (stereo in doubt) came in with an Effect of 17.7.

Molecule `CCCNC(c1c(Cl)cccc1Cl)C(NCCC)c1c(Cl)cccc1Cl` (stereo in doubt) showed an Effect of 17.5.

A further experiment has the same target. The experiment can be described thus: Uterotrophic effect in immature mice as uterine dry weight(mg) relative to body weight(g) at 2400 ug/day dose. Format: functional, tissue-based. The note with it: Uterus. A digest of the protocol:
as §1
As to `CCN1CN(CC)C(c2c(Cl)cccc2Cl)C1c1c(Cl)cccc1Cl` (trans isomer), the Effect is 46.2.

Another experiment shares this target. The experiment can be described thus: (§3) Uterotrophic effect in immature mice as uterine dry weight(mg) relative to body weight(g) at 2500 ug/day dose. Format: functional, tissue-based. The note with it: Uterus. A digest of the protocol:
(§4)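 Dorfman uterine weight test for estrogenic and antiestrogenic properties. Compounds were dissolved in arachis oil and given sc. Other details are in an earlier paper.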
With `CCNC(c1c(Cl)cccc1Cl)C(NCC)c1c(Cl)cccc1Cl` (stereo in doubt), the Effect is 35.6.

Another experiment has as its target T2, Estrogen receptor (Rattus norvegicus) (UniProt P06211+Q62986). The experiment can be described thus: In vitro association constant when complexed with the Estrogen receptor in Sprague-Dawley rat; Inhibition less than 10% at a ratio of [3H]estradiol/substance of 10e-4 M.
Conditions: not given
The format is protein assay.
`CCNC(c1ccc(Cl)c(Cl)c1)C(NCC)c1ccc(Cl)c(Cl)c1` (stereo in doubt): the inhibition (usually how much of the control response was suppressed) is under 10%.

For `CCCCNC(c1c(Cl)cccc1Cl)C(NCCCC)c1c(Cl)cccc1Cl` (stereo in doubt), the inhibition is under 10%.

Regarding `CCCCNC(c1ccc(Cl)cc1Cl)C(NCCCC)c1ccc(Cl)cc1Cl` (stereo in doubt; 2d (d,l)), the inhibition is under 10%.

On to `CCCCNC(c1ccc(Cl)c(Cl)c1)C(NCCCC)c1ccc(Cl)c(Cl)c1` (stereo in doubt; 2k (d,l)), for which the inhibition is under 10%.

For `CCCCN1CN(CCCC)C(c2c(Cl)cccc2Cl)C1c1c(Cl)cccc1Cl` (stereo in doubt; cis), the inhibition is under 10%.

`CCNC(c1cc(Cl)cc(Cl)c1)C(NCC)c1cc(Cl)cc(Cl)c1` (stereo in doubt; 21 (d,l)): the inhibition is under 10%.

On to `CCN1CN(CC)C(c2cc(Cl)cc(Cl)c2)C1c1cc(Cl)cc(Cl)c1` (cis isomer), for which the inhibition is under 10%.

Regarding `CCCCNC(c1c(Cl)cccc1Cl)C(NCCCC)c1c(Cl)cccc1Cl` (stereo in doubt; 2h (d,l)), the inhibition is under 10%.

For `CCNC(c1ccc(Cl)cc1Cl)C(NCC)c1ccc(Cl)cc1Cl` (stereo in doubt), the inhibition is under 10%.

For `CNC(c1ccc(Cl)cc1Cl)C(NC)c1ccc(Cl)cc1Cl` (stereo in doubt; 2a (d,l)), the inhibition was under 10%.

For `CNC(c1ccc(Cl)cc1Cl)C(NC)c1ccc(Cl)cc1Cl` (stereo in doubt), the inhibition was under 10%.

Regarding `CCN1CN(CC)C(c2ccc(Cl)cc2Cl)C1c1ccc(Cl)cc1Cl` (stereo in doubt), the inhibition is under 10%.

Turning to `CCCNC(c1ccc(Cl)cc1Cl)C(NCCC)c1ccc(Cl)cc1Cl` (stereo in doubt), the inhibition was under 10%.

Consider `CCNC(c1ccc(Cl)cc1Cl)C(NCC)c1ccc(Cl)cc1Cl` (stereo in doubt; 2b (d,l)), for which the inhibition was under 10%.

Consider `CCN1CN(CC)C(c2ccc(Cl)c(Cl)c2)C1c1ccc(Cl)c(Cl)c1` (stereo in doubt), for which the inhibition was under 10%.

Take `CCCCNC(c1ccc(Cl)cc1Cl)C(NCCCC)c1ccc(Cl)cc1Cl` (stereo in doubt): the inhibition was under 10%.

Consider `CCCCNC(c1ccc(Cl)c(Cl)c1)C(NCCCC)c1ccc(Cl)c(Cl)c1` (stereo in doubt), for which the inhibition is under 10%.

For `CCN1CN(CC)C(c2ccc(Cl)c(Cl)c2)C1c1ccc(Cl)c(Cl)c1` (trans isomer), the inhibition is under 10%.

`CCN1CN(CC)C(c2ccc(Cl)cc2Cl)C1c1ccc(Cl)cc1Cl` (trans isomer): the inhibition was under 10%.

Turning to `CCCNC(c1ccc(Cl)cc1Cl)C(NCCC)c1ccc(Cl)cc1Cl` (stereo in doubt; 2c (d,l)), the inhibition was under 10%.

In the case of `CCNC(c1ccc(Cl)c(Cl)c1)C(NCC)c1ccc(Cl)c(Cl)c1` (stereo in doubt; 2i (d,l)), the inhibition is under 10%.

Regarding `CCN1CN(CC)C(c2cc(Cl)cc(Cl)c2)C1c1cc(Cl)cc(Cl)c1` (trans isomer), the inhibition is under 10%.

Regarding `CCNC(c1cc(Cl)cc(Cl)c1)C(NCC)c1cc(Cl)cc(Cl)c1` (stereo in doubt), the inhibition was under 10%.

As to `CCCCN1CN(CCCC)C(c2c(Cl)cccc2Cl)C1c1c(Cl)cccc1Cl` (stereo in doubt; trans), the inhibition is under 10%.

The next experiment concerns the target T1, Estrogen receptor (Mus musculus). The experiment can be described thus: Uterotrophic effect in immature mice as uterine dry weight(mg) relative to body weight(g) at 24 ug/day dose. To be noted: Uterus. Format: functional, tissue-based. The essentials:
as §1
`CCN1CN(CC)C(c2c(Cl)cccc2Cl)C1c1c(Cl)cccc1Cl` (trans isomer) returned an Effect of 22.8.

A further experiment shares this target. The experiment can be described thus: Uterotrophic effect in immature mice as uterine dry weight(mg) relative to body weight(g) at 100 ug/day dose. The format is functional, tissue-based. To be noted: Uterus. The essentials: as §4
The molecule `CCNC(c1c(Cl)cccc1Cl)C(NCC)c1c(Cl)cccc1Cl` (stereo in doubt) showed an Effect of 22.7.

A further experiment shares this target. The experiment can be described thus: (§5) Uterotrophic effect in immature mice as uterine dry weight(mg) relative to body weight(g) at 500 ug/day dose. Format: functional, tissue-based. To be noted: Uterus. The essentials:
as §4
`CCNC(c1c(Cl)cccc1Cl)C(NCC)c1c(Cl)cccc1Cl` (stereo in doubt): the Effect came to 23.5.

A further experiment has the same target. The experiment can be described thus: Uterotrophic effect in immature mice as uterine dry weight(mg) relative to body weight(g) at 80 ug/day dose. The format is functional, tissue-based. The note with it: Uterus. A digest of the protocol:
as §1
In turn, `CCN1CN(CC)C(c2c(Cl)cccc2Cl)C1c1c(Cl)cccc1Cl` (trans isomer) had an Effect of 24.2.

The target is the same in another experiment. The experiment can be described thus: Uterotrophic effect in immature mice as uterine dry weight(mg) relative to body weight(g) at 5000 ug/day dose. Format: functional, tissue-based. To be noted: Uterus. The essentials: as §1
The molecule `CCCN1CN(CCC)C(c2c(Cl)cccc2Cl)C1c1c(Cl)cccc1Cl` (stereo in doubt) had an Effect of 24.5.

For another experiment the target is unchanged. The experiment can be described thus: (§6) Uterotrophic effect in immature mice as uterine dry weight(mg) relative to body weight(g) at 0 ug/day dose. The format is functional, tissue-based. To be noted: Uterus. A digest of the protocol:
as §4
As for `CCNC(c1c(Cl)cccc1Cl)C(NCC)c1c(Cl)cccc1Cl` (stereo in doubt), the Effect worked out at 12.8.

The next experiment has as its target T2, Estrogen receptor (Rattus norvegicus). The experiment can be described thus: In vitro affinity for rat Estrogen receptor.
Conditions: not given
Format: protein assay.
Take `CNC(c1c(Cl)cccc1Cl)C(NC)c1c(Cl)cccc1Cl` (stereo in doubt): the Ka came out at 91000.

In turn, `CCNC(c1c(Cl)cccc1Cl)C(NCC)c1c(Cl)cccc1Cl` (stereo in doubt; 2f (d,l)) returned a Ka of 130000.

`CCCN1CN(CCC)C(c2c(Cl)cccc2Cl)C1c1c(Cl)cccc1Cl` (trans isomer) returned a Ka of 1.6e+06.

In turn, `CCCNC(c1c(Cl)cccc1Cl)C(NCCC)c1c(Cl)cccc1Cl` (stereo in doubt; 2g (d,l)) registered a Ka of 830000.

Regarding `CN1CN(C)C(c2c(Cl)cccc2Cl)C1c1c(Cl)cccc1Cl` (stereo in doubt; cis), the Ka came to 180000.

As for `CC[C@H](c1ccc(O)cc1)[C@@H](CC)c1ccc(O)cc1`, the Ka is 8.3e+08.

For the molecule `CN1CN(C)C(c2c(Cl)cccc2Cl)C1c1c(Cl)cccc1Cl` (stereo in doubt; trans), the Ka turned out to be 480000.

As to `CCN1CN(CC)C(c2c(Cl)cccc2Cl)C1c1c(Cl)cccc1Cl` (cis isomer), the Ka turned out to be 200000.

In turn, `CNC(c1c(Cl)cccc1Cl)C(NC)c1c(Cl)cccc1Cl` (stereo in doubt; 2e (d,l)) displayed a Ka of 140000.

For the molecule `CCCN1CN(CCC)C(c2c(Cl)cccc2Cl)C1c1c(Cl)cccc1Cl` (stereo in doubt), the Ka turned out to be 320000.

For `CCCNC(c1c(Cl)cccc1Cl)C(NCCC)c1c(Cl)cccc1Cl` (stereo in doubt), the Ka turned out to be 2.3e+06.

Turning to `CCNC(c1c(Cl)cccc1Cl)C(NCC)c1c(Cl)cccc1Cl` (stereo in doubt), the Ka was determined as 670000.

For `CCN1CN(CC)C(c2c(Cl)cccc2Cl)C1c1c(Cl)cccc1Cl` (trans isomer), the Ka was found to be 200000.

A further experiment addresses T1, Estrogen receptor (Mus musculus). The description is as §3. The format is functional, tissue-based. To be noted: Uterus. The essentials: as §1
In turn, `CCCN1CN(CCC)C(c2c(Cl)cccc2Cl)C1c1c(Cl)cccc1Cl` (trans isomer) had an Effect of 43.

The molecule `CCN1CN(CC)C(c2c(Cl)cccc2Cl)C1c1c(Cl)cccc1Cl` (cis isomer) returned an Effect of 22.3.

`CCCN1CN(CCC)C(c2c(Cl)cccc2Cl)C1c1c(Cl)cccc1Cl` (stereo in doubt) displayed an Effect of 19.7.

`CCCNC(c1c(Cl)cccc1Cl)C(NCCC)c1c(Cl)cccc1Cl` (stereo in doubt) came in with an Effect of 31.3.

The target is the same in the next experiment. Described as §2. The format is functional, tissue-based. The note with it: Uterus. A digest of the protocol:
as §4
As for `CCNC(c1c(Cl)cccc1Cl)C(NCC)c1c(Cl)cccc1Cl` (stereo in doubt), the Effect was 27.4.

The next experiment has the same target. The description is as §6. Format: functional, tissue-based. To be noted: Uterus. A digest of the protocol: as §1
`CCCN1CN(CCC)C(c2c(Cl)cccc2Cl)C1c1c(Cl)cccc1Cl` (trans isomer) gave an Effect of 12.9.

In turn, `CCCNC(c1c(Cl)cccc1Cl)C(NCCC)c1c(Cl)cccc1Cl` (stereo in doubt; 2g (d,l)) returned an Effect of 12.9.

Take `CCN1CN(CC)C(c2c(Cl)cccc2Cl)C1c1c(Cl)cccc1Cl` (cis isomer): the Effect turned out to be 12.8.

Molecule `CCCN1CN(CCC)C(c2c(Cl)cccc2Cl)C1c1c(Cl)cccc1Cl` (stereo in doubt) had an Effect of 12.8.

`CCCNC(c1c(Cl)cccc1Cl)C(NCCC)c1c(Cl)cccc1Cl` (stereo in doubt): the Effect was determined as 12.9.

Take `CCN1CN(CC)C(c2c(Cl)cccc2Cl)C1c1c(Cl)cccc1Cl` (trans isomer): the Effect turned out to be 14.9.

The next experiment shares this target. Described as §5. Format: functional, tissue-based. The note with it: Uterus. A digest of the protocol: as §1
For the molecule `CCCN1CN(CCC)C(c2c(Cl)cccc2Cl)C1c1c(Cl)cccc1Cl` (trans isomer), the Effect stood at 28.

With `CCCNC(c1c(Cl)cccc1Cl)C(NCCC)c1c(Cl)cccc1Cl` (stereo in doubt; 2g (d,l)), the Effect came to 27.1.

`CCN1CN(CC)C(c2c(Cl)cccc2Cl)C1c1c(Cl)cccc1Cl` (cis isomer) registered an Effect of 19.7.

Take `CCCN1CN(CCC)C(c2c(Cl)cccc2Cl)C1c1c(Cl)cccc1Cl` (stereo in doubt): the Effect was found to be 16.2.

In the case of `CCCNC(c1c(Cl)cccc1Cl)C(NCCC)c1c(Cl)cccc1Cl` (stereo in doubt), the Effect was 22.6.

The target is the same in the next experiment. The experiment can be described thus: Uterotrophic effect in immature mice as uterine dry weight(mg) relative to body weight(g) at 400 ug/day dose. The format is functional, tissue-based. The note with it: Uterus. A digest of the protocol:
as §1
`CCN1CN(CC)C(c2c(Cl)cccc2Cl)C1c1c(Cl)cccc1Cl` (trans isomer) came in with an Effect of 38.1.
